Screening data as filed in PubChem BioAssay.
TAAR1 antagonist: human TAAR1 antagonism; Q96RJ0; CHO RD-HGA16 TAAR1, Fluo-8 calcium fluorescence, antagonist; inhibition, % at 3 µM; 360,000 compounds, 1.5% hits;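 active = inhibition above a per-plate cutoff, the mean inhibition of test compounds on that plate plus 3 SD, cut at about 49% in these data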
Target sequence (Q96RJ0 whole entry, looked up): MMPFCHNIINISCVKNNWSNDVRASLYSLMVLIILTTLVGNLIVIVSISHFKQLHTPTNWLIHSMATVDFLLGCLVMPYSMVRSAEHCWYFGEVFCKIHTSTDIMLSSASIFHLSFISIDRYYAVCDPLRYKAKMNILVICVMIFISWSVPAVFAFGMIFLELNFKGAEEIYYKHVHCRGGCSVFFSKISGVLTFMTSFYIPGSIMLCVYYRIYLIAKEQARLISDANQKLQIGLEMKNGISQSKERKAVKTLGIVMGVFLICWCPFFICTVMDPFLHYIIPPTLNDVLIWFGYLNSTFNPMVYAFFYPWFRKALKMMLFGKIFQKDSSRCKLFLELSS
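Test system – hTAAR1-expressing CHO RD-HGA16 cells, Gα16-coupled · Reagent – β-PEA at EC80 concentration, post-compound challenge · Compound dosing – 3 µM, single point · Timing – 140 s kinetic read after compound, 140 s after agonist · Detection – Fluo-8 intracellular calcium dye fluorescence, real-time kinetic reads · Control set – DMSO and EC80 PEA controls · Repeats – n of 1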
TAAR1 ag: human TAAR1 agonism; Q96RJ0; CHO RD-HGA16 TAAR1, Fluo-8 calcium fluorescence; vehicle wells 0%, saturating PEA agonist 100%; activation, % at 3 µM; 360,000 compounds, 0.99% hits;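 active = activation above the mean activation of all test compounds in the run plus 3 SD, cut at about 38% in these data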
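Test system: RD-HGA16 (CHO) cells co-expressing Gα16 and hTAAR1; dosing: one-point dosing at 3 µM (nominal); timing: 17-24 h seeding, 75 min 37 °C dye, 30 min RT; signal: kinetic Fluo-8 calcium fluorescence; read-out basis: % activation relative to PEA EC100 response; controls: DMSO and PEA EC100; replicates: n 1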
OX1R antag-1: blocks the human orexin 1 receptor | O43613 | OX1R-expressing cells, FRET antagonist read-out | inhibition, % at 6.6 µM | 330,000 compounds, 1.8% hits | AID 485270; in the data active = inhibition mostly above about 38%, no sharp cut-off; inactive = mostly below about 40%
OX1R antag-2: antagonists of human orexin 1 receptor; O43613; CHO/OX1R cells, Fluo-8 calcium fluorescence, orexin A; inhibition, % at 5 µM; 330,000 compounds, 0.43% hits; AID 434989;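 active = inhibition above its plate's threshold, mean inhibition of all tested compounds on the plate plus 3 SD, cut at about 37% in these data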
GPR7 antagonist: antagonists of human GPR7 (neuropeptides B/W receptor 1); P48145; GPR7-expressing cells, fluorescence antagonist assay; inhibition, % at 4.4 µM; 290,000 compounds, 1.1% hits; AID 1861; in the data active = inhibition above about 16%, passing the limit was not always enough;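 note: cells stimulated with the agonist NPW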
CHO parental Ca: counter-screen for OX1R antagonists: effect in parental CHO cells | parental CHO-K1, ATP-induced calcium, Fluo-8 fluorescence | inhibition, % at 5.6 µM | 330,000 compounds, 0.63% hits;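 active = inhibition above that plate's mean sample inhibition plus 3 SD, cut at about 26% in these data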
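material = parental CHO cells | also added = ATP as calcium-mobilizing challenge | dosing = single point at 5.6 µM | detection = intracellular calcium via Fluo-8 no-wash fluorescent dye | read-out = % inhibition | benchmarks = low control ATP plus DMSO, high control DMSO only | repeats = one well per compound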
nonsel antag count: counter-screen for TAAR1 antagonists: nonselective antagonists; 2,400 compounds, 77% hits; inhibition, % at 3 µM; counterscreen cell line, calcium fluorescence, antagonist mode; shares compounds with TAAR1 antagonist; in the data active = inhibition above about 22%;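 note: CHO-Ga16 host cells stimulated with ATP at an EC80 level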
TAAR1 antag conf: confirmation of human TAAR1 antagonists; shares compounds with TAAR1 antagonist; TAAR1-expressing cells, fluorescence antagonist read-out; inhibition, % at 3 µM; 2,400 compounds, 40% hits; AID 651785; in the data active = inhibition above about 49%;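 note: CHO-Ga16 host cells challenged with agonist PEA near its EC80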
Ga16 ag counter: counter-screen for TAAR1 antagonists: nonselective Ga16 agonists; 2,400 compounds, 18% hits; Ga16-expressing cells, calcium fluorescence, agonist counterscreen; shares compounds with TAAR1 antagonist; activation, % at 3 µM; in the data active = activation above about 12%
TAAR1 ag counter: TAAR1 agonism, antagonist counter-screen. shares compounds with TAAR1 antagonist. hTAAR1 cell line, fluorescence activation, agonist mode. activation, % at 3 µM. 2,400 compounds, 2% hits. AID 651955; in the data active = activation above about 37%;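 note: CHO cells stably expressing TAAR1 with calcium dye readout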
Of the large screens only hits and unclear results are named; the others gave an inactive call (follow-up assays come after a bar, where shown). Most compounds without a hit are left out; they make up all but 4.6% or so of the library.

COc1ccc(C(=O)Nc2cccc(NC(=O)c3ccc(OC)c(OC)c3)n2)cc1OC	TAAR1 antagonist 62.1 | nonsel antag count 35.3 | TAAR1 antag conf 54.8 | Ga16 ag counter inactive | TAAR1 ag counter inactive
O=C1N[C@@H](c2ccccc2)COC(=O)[C@@H](Cc2ccc(F)cc2)C/C=C\C[C@H]1CC(=O)N(CCO)Cc1ccccc1	TAAR1 antagonist 58.8 (no result: GPR7 antagonist) | nonsel antag count 36.5 | TAAR1 antag conf 57.7 | Ga16 ag counter 13.6 | TAAR1 ag counter inactive
COc1ccc(/C=N\NC(=O)c2cc3c(ccc4ccccc43)o2)cc1O	TAAR1 antagonist 56.9 (no result: OX1R antag-1, OX1R antag-2, CHO parental Ca) | nonsel antag count 39.5 | TAAR1 antag conf 54.6 | Ga16 ag counter 13.0 | TAAR1 ag counter inactive
O=C(NCc1cccs1)c1cc(-c2ccccc2)nc2ccccc12	TAAR1 antagonist 57.6 | nonsel antag count 22.9 | TAAR1 antag conf inactive | Ga16 ag counter inactive | TAAR1 ag counter inactive
O=C(CSc1nnc2ccc(-c3cccnc3)nn12)Nc1ccccc1	none (no result: GPR7 antagonist)
O=C(Nc1ccccc1)c1cc(S(=O)(=O)N2CCCCC2)ccc1N1CCOCC1	none (no result: GPR7 antagonist)
COc1ccccc1N1CCN(C(=O)/C=C/c2ccccc2)CC1	TAAR1 antagonist 105.1 | nonsel antag count inactive | TAAR1 antag conf inactive | Ga16 ag counter inactive | TAAR1 ag counter inactive
COc1ccc(-c2c(C#Cc3ccsc3)c3cc(-c4ccc(C(N)=O)cc4)ccc3n2C)cc1	TAAR1 antagonist 102 (no result: GPR7 antagonist) | nonsel antag count inactive | TAAR1 antag conf 90 | Ga16 ag counter inactive | TAAR1 ag counter inactive
COc1ccc2cc(-c3[nH]ncc3CN3CCCN(c4ccccc4)CC3)ccc2c1	TAAR1 antagonist 105.7 | nonsel antag count inactive | TAAR1 antag conf inactive | Ga16 ag counter 21.6 | TAAR1 ag counter 55.8
CC(C)NC(=O)Nc1cccc2c1O[C@H](CN(C)C(=O)Nc1ccccc1)[C@@H](C)CN([C@H](C)CO)C2=O	none (no result: GPR7 antagonist)
O=C(Nc1cccc(NC(=O)c2ccc(-c3cccc(Br)c3)o2)c1)c1ccco1	TAAR1 antagonist 52 | nonsel antag count 25 | TAAR1 antag conf inactive | Ga16 ag counter inactive | TAAR1 ag counter inactive
O=Nc1c(O)n(Cc2ccccc2)c2ccccc12	none
Cc1ccc(C)c(-c2cc(C(=O)Nc3cccnc3)c3ccccc3n2)c1	TAAR1 antagonist 61 | nonsel antag count 25 | TAAR1 antag conf 49 | Ga16 ag counter 13 | TAAR1 ag counter inactive
COc1ccc(CN2CCNC(=O)C2CC(=O)N(C)Cc2ccon2)c(F)c1 (stereo not given)	none
CCOc1ccccc1N(C(=O)c1snc(C(N)=O)c1N)C(C(=O)NC1CCCC1)c1cccs1 (stereo not given)	none
O=c1c2ccc([N+](=O)[O-])cc2ncn1CCOc1ccccc1	TAAR1 antagonist 77.1, OX1R antag-1 68.2 | nonsel antag count 26.4 | TAAR1 antag conf 61.8 | Ga16 ag counter inactive | TAAR1 ag counter inactive
c1ccc(-c2cc3c(N4CCN(c5ncccn5)CC4)ncnc3s2)cc1	TAAR1 antagonist 55 | nonsel antag count 30 | TAAR1 antag conf 50 | Ga16 ag counter inactive | TAAR1 ag counter inactive
CC(C)(C)C(=O)N1CCn2c1nc1ccccc12	none
COc1ccc(/C=C2\Oc3cc(OCC(=O)N4CCC[C@H]4C(=O)O)ccc3C2=O)c(OC)c1OC	none
COC(=O)[C@@]1(Sc2ccc(C)cc2)CC(=O)N[C@@H]1c1ccc(C(F)(F)F)cc1	none (no result: OX1R antag-1, OX1R antag-2, GPR7 antagonist, CHO parental Ca)
Cc1cc(=O)n(C)c(=O)n1CCCCCCOc1ccc([N+](=O)[O-])cc1	none (no result: TAAR1 antagonist, TAAR1 ag)
Brc1ccccc1-c1nc2c3ccccc3ncn2n1	TAAR1 antagonist 53 (no result: GPR7 antagonist) | nonsel antag count inactive | TAAR1 antag conf inactive | Ga16 ag counter inactive | TAAR1 ag counter inactive
